The results in this text go back to ChEMBL document CHEMBL1212866, “Synthesis and anti-hepatitis C virus activity of novel ethyl 1H-indole-3-carboxylates in vitro” (Bioorg Med Chem, 2010).

Series [1] relates to Hepatitis C virus. The series is described as follows: Antiviral activity against HCV 2a infected in human Huh7.5 cells assessed inhibition of viral entry after 3 days. Type of series: functional, Hepacivirus hominis, genotype 2a, Huh-7. A digest of the protocol: (§1)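 Naive Huh-7.5 cells infected with viral particles carrying a subgenomic HCV RNA with a firefly luciferase reporter, then plated in 96-well format with compounds present. Luciferase activity read after three days of incubation. IC50 calculated; single-point lines give % inhibition at 100 µM.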

Series [2] can be described thus: Selectivity index, IC50 for human Huh7.5 cells to TC50 for inhibition of HCV 2a entry into human Huh7.5 cells. Type of series: functional, Huh-7. A digest of the protocol: (§2)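 Index computed as TC50 divided by IC50. TC50 comes from the CellTiter-Blue viability assay in Huh-7.5 cells. IC50 comes from the luciferase-reporter HCV infection (entry) or replicon (replication) assay in Huh-7.5 cells, read after three days.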

Series [3] relates to Hepatitis C virus. The series is described as follows: Antiviral activity against HCV 2a infected in human Huh7.5 cells assessed inhibition of viral replication after 3 days by luciferase assay. Type of series: functional, Hepacivirus hominis, genotype 2a, Huh-7. A digest of the protocol:
(§3)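 Huh-7.5 cells transfected with an RNA transcript of a replicon carrying a firefly luciferase reporter, then plated in 96-well plates with compounds present. Luciferase activity measured after three days of incubation. IC50 calculated; single-point lines give % inhibition at 100 µM.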

The nature of series [4]: Selectivity index, IC50 for human Huh7.5 cells to TC50 for inhibition of HCV 2a replication in human Huh7.5 cells. It is filed as functional, Huh-7. In outline: as §2
A short description of series [5]: Cytotoxicity against human Huh7.5 cells by celltiter-blue viability assay. Type of series: cell-based. Particulars: Huh-7. In outline: (§4)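 Huh-7.5 cells exposed to compounds, and viability estimated by CellTiter-Blue, a resazurin reagent that metabolically active cells reduce to fluorescent resorufin (excitation 579 nm, emission 584 nm). TC50 taken as the 50% cytotoxic concentration; the single-point line reflects testing at 50 µM.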
In general terms: The colour change of resazurin is a common sign of viable cells or microbes.

Series [6] deals with Hepatitis C virus. The series is described as follows: Antiviral activity against HCV 2a infected in human Huh7.5 cells assessed inhibition of viral replication at 100 uM after 3 days by luciferase assay. Type of series: functional, Hepacivirus hominis. Particulars: genotype 2a, Huh-7, 72 h. In outline: as §3
The nature of series [7]: Cytotoxicity against human Huh7.5 cells at 50 uM by celltiter-blue viability assay. Particulars: huh-7, 50 µM. Type of series: cell-based. In outline:
as §4

The test system of series [8] is Hepatitis C virus. The series is described as follows: Antiviral activity against HCV 2a infected in human Huh7.5 cells assessed inhibition of viral entry at 100uM after 3 days. Type of series: functional, Hepacivirus hominis. Particulars: genotype 2a, Huh-7, 72 h. In outline: as §1

The term IC50 denotes the concentration that inhibits the measured activity by half. `CCOC(=O)c1c(CS(=O)(=O)c2ccccc2)n(C)c2ccc(CN(C)C)cc12`: the TC50 in the series with Hepatitis C virus [1] and in the series with Hepatitis C virus [3] was greater than 50 µM in each case. Further, the “Selectivity Index” value in series [2] is recorded as greater than 2.6; in series [4], greater than 5. The same compound gave an IC50 in series [5] of 10 µM.
In general, inhibition refers to the drop in the measured response relative to a control, in per cent. The low end stands for little suppression, the high end for strong suppression. As to `CCOC(=O)c1c(CS(=O)(=O)c2ccccc2)n(C)c2ccc(CN3CCCC3)cc12`, the inhibition at 100 µM in the series with Hepatitis C virus [6] was 80%; with Hepatitis C virus [8] it was 95%. Also, the TC50 with Hepatitis C virus [1] and in the series with Hepatitis C virus [3] was greater than 50 µM each time. For the same compound, the “Selectivity Index” value was greater than 10 in series [2] and greater than 16.7 in series [4]. Moreover, in series [7], the Activity result is “Non-toxic”. In series [5], this compound came in with an IC50 of 3 µM.
`CCOC(=O)c1c(CS(=O)(=O)c2ccccc2)n(C)c2ccc(CN3CCN(C)CC3)cc12`: the TC50 in the series with Hepatitis C virus [1] and in the series with Hepatitis C virus [3] was greater than 50 µM each time. In addition, the “Selectivity Index” value in series [2] is on record as greater than 6.3; in series [4], greater than 12.5. In series [5], this compound registered an IC50 of 4 µM.
On to `CCOC(=O)c1c(CS(=O)(=O)c2ccccc2)n(C)c2ccc(CN3CCOCC3)cc12`, for which the TC50 with Hepatitis C virus [1] and in the series on Hepatitis C virus [3] was greater than 50 µM each time. The figures for the “Selectivity Index” value in series [2] and in series [4] were greater than 3.6 and greater than 12.5, respectively. Further, 4 µM corresponded to half-maximal inhibition in series [5] (IC50).
For the compound `CCOC(=O)c1c(CS(=O)(=O)c2ccccc2)n(C)c2ccc(CN3CCCNCC3)cc12`, the TC50 with Hepatitis C virus [1] and with Hepatitis C virus [3] was greater than 50 µM throughout. Also, the “Selectivity Index” value in series [2] is reported as greater than 2.4; in series [4], greater than 4.2. Also, the IC50 in series [5] was determined as 12 µM.
As to `CCOC(=O)c1c(CS(=O)(=O)c2ccccc2)n(C)c2ccc(Cn3ccnc3)cc12`, the results for the TC50 with Hepatitis C virus [1] and in the series on Hepatitis C virus [3] were 23 µM and 18 µM, respectively. Also, the figures for the “Selectivity Index” value in series [2] and in series [4] were 4.6 and 1.2, respectively. This compound also registered an IC50 in series [5] of 15 µM.
For `CCOC(=O)c1c(C)n(C)c2ccc(CN(C)C)cc12`, the TC50 with Hepatitis C virus [1] and in the series with Hepatitis C virus [3] was greater than 50 µM in each case. Further, the “Selectivity Index” value in series [2] was greater than 6.3; in series [4], greater than 16.7. This compound also showed an IC50 in series [5] of 3 µM.
Take `CCOC(=O)c1c(C)n(C)c2ccc(CN3CCCC3)cc12`: the TC50 with Hepatitis C virus [1] and with Hepatitis C virus [3] was greater than 50 µM throughout. The “Selectivity Index” value in series [2] is recorded as greater than 3.8; in series [4], greater than 10. The midpoint of inhibition in series [5], the IC50, lay at 5 µM.
With `CCOC(=O)c1c(CSc2ccccc2)n(C)c2cc(Br)c(O)c(CN(C)C)c12` [UMIFENOVIR], the values for the TC50 in the series with Hepatitis C virus [1] and in the series with Hepatitis C virus [3] were 12 µM and 15 µM, respectively. The “Selectivity Index” value in series [2] was determined as 6; in series [4], 15. This compound also gave an IC50 in series [5] of 1 µM.
